Many of the other results were omitted from the sample, so hits are more common in it than they were.
A1 apoptosis 2: A1 inhibition read as caspase activation | AID 2465 | caspase activation, % (no concentration beside the values) | MEF A1-2A-BIM cells, caspase-Glo luminescence, 3 h; percent of clofoctol response, DMSO zero | 24,000 tested, under 10 active; in the data active = caspase activation above about 5.9%
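Test system – A1-2A-BIM-expressing MEF cells · Input – 2500 cells/well · Medium – RPMI-1640 growth medium with 10% FBS · Compound dosing – 50 nL pinned compound · Timing – 3 h compound exposure at 37 °C · Technique – Caspase-Glo luminescence (DEVD substrate) · Evaluation – Caspase-3/7 activity from luminescence increase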
T cruzi HTS: blocks T. cruzi growth inside host cells. 22,000 tested, 4.9% active. intracellular Trypanosoma cruzi in host cells, plate reader. AID 651903. activity score (inhibition), % at 5.01 µM; in the data active = activity score above about 55%;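 also: parasites and compound incubated about four days before reading; 0% = median of neutral control wells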
INS-1E rescue: rescue of cytokine-induced death in INS-1E beta cells | INS-1E cytokine-induced death, ATP luminescence, 48 h; normalised: neutral wells 0, positive control 100 | protection from cytokine-induced ATP loss, % at 10 µM | 20,000 tested, 0.1% active | AID 488910;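 active = mean replicate protection from cytokine-induced ATP loss at least 50% and at least 75% of replicates each reaching 50%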
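Assay system: INS-1E rat insulinoma cells. Amount: 8000 cells per well. Medium: phenol-red-free RPMI with 5% fetal bovine serum. Reagent: IL-1β, TNF-α and IFN-γ cytokine mix. Doses: one compound concentration, pin transfer. Schedule: 48 h co-treatment, 10 min post-lysis read. Detection: CellTiter-Glo luminescence measuring cellular ATP.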
Numbers without * were called inactive.

Screening C[C@H](CO)N1C[C@H](C)[C@H](CN(C)Cc2ccc(Cl)c(Cl)c2)Oc2ccc(NS(=O)(=O)c3ccc(Cl)cc3)cc2CC1=O returned T cruzi HTS 45 and INS-1E rescue -30.
C[C@@H]1CN([C@H](C)CO)C(=O)c2cc(NS(=O)(=O)c3ccccc3)ccc2O[C@@H]1CN(C)Cc1ccc(-c2ccccc2)cc1 was read as A1 apoptosis 2 -2, T cruzi HTS 66* and INS-1E rescue -28.
COc1ccc([Si](C)(C)[C@@H]2[C@@H](CCO)O[C@]3(C(=O)N(C)c4ccccc43)[C@H]2C)cc1 was read as A1 apoptosis 2 2.
`CC(C)NC(=O)Nc1cccc2c1O[C@@H](CN(C)Cc1ccc(C(=O)Nc3ccccc3N)cc1)[C@@H](C)CN([C@H](C)CO)C2=O` gave A1 apoptosis 2 -2, T cruzi HTS 31 and INS-1E rescue -14.
Screening C[C@@H]1CN([C@H](C)CO)C(=O)c2cc(NS(=O)(=O)c3ccccc3)ccc2O[C@H]1CN(C)C(=O)Nc1ccccc1 returned A1 apoptosis 2 0, T cruzi HTS -1 and INS-1E rescue -4.
For Cc1ccc(S(=O)(=O)N(C)C[C@H]2Oc3ccc(NC(=O)Nc4cccc5ccccc45)cc3C(=O)N([C@H](C)CO)C[C@H]2C)cc1 the results were A1 apoptosis 2 1, T cruzi HTS 48 and INS-1E rescue -7.
`C[C@@H]1CN([C@H](C)CO)C(=O)c2cc(NS(=O)(=O)c3cccs3)ccc2O[C@@H]1CN(C)CC1CC1` gave A1 apoptosis 2 -1, T cruzi HTS 6 and INS-1E rescue -1.
`C[C@@H]1CN([C@H](C)CO)C(=O)Cc2cc(NC(=O)C3CC3)ccc2O[C@@H]1CN(C)Cc1ccc2c(c1)OCO2` gave A1 apoptosis 2 0, T cruzi HTS -14 and INS-1E rescue 0.
For C[C@@H]1CN([C@H](C)CO)C(=O)Cc2cc(NC(=O)CCN3CCOCC3)ccc2O[C@@H]1CN(C)C(=O)Nc1ccc(F)cc1 the results were A1 apoptosis 2 1, T cruzi HTS -12 and INS-1E rescue 4.
`Cc1noc(C)c1NC(=O)N(C)C[C@H]1OCCCC[C@@H](C)Oc2ccc(NS(=O)(=O)c3ccc(F)cc3)cc2C(=O)N([C@H](C)CO)C[C@@H]1C` gave A1 apoptosis 2 0, T cruzi HTS -4 and INS-1E rescue 11.
For C[C@@H]1CN([C@H](C)CO)C(=O)Cc2cc(NC(=O)Nc3ccc4c(c3)OCO4)ccc2O[C@@H]1CN(C)Cc1ccc(C(F)(F)F)cc1 the results were T cruzi HTS 76* and INS-1E rescue -25.
`C[C@H](CO)N1C[C@H](C)[C@H](CN(C)C(=O)Nc2cccc3ccccc23)Oc2ncc(C#Cc3cccc(F)c3)cc2C1=O` gave T cruzi HTS 66*.
C[C@H](CO)N1C[C@H](C)[C@H](CN(C)CC2CCCCC2)Oc2c(NC(=O)Nc3ccc(C(F)(F)F)cc3)cccc2C1=O was read as A1 apoptosis 2 0, T cruzi HTS 56* and INS-1E rescue -82.
For C[C@@H]1CN([C@H](C)CO)C(=O)Cc2cc(NS(=O)(=O)c3ccc(Cl)cc3)ccc2O[C@H]1CN(C)CC1CCCCC1 the results were A1 apoptosis 2 0, T cruzi HTS 65* and INS-1E rescue -20.
COCCOC(=O)N1C(=O)[C@@]2(c3cc(C#Cc4ccc(OC)cc4)ccc31)[C@H](c1ccc(OCCO)cc1)N1[C@H](c3ccccc3)[C@H](c3ccccc3)OC(=O)[C@H]1[C@@H]2C(=O)NC[C@H](O)c1ccccc1 was read as A1 apoptosis 2 0.
C[C@H]1CN([C@@H](C)CO)C(=O)c2cccc(NC(=O)CCCCCC(=O)Nc3ccccc3N)c2O[C@H]1CN(C)Cc1ccc(-c2ccccc2)cc1 was read as A1 apoptosis 2 1, T cruzi HTS 68* and INS-1E rescue -5.
`COc1ccc(S(=O)(=O)Nc2ccc3c(c2)CC(=O)N([C@H](C)CO)C[C@@H](C)[C@H](CN(C)Cc2ccccc2)O3)cc1` gave A1 apoptosis 2 0, T cruzi HTS 66* and INS-1E rescue 3.
Screening C[C@@H]1CN([C@@H](C)CO)C(=O)Cc2cc(NC(=O)Nc3ccccc3)ccc2O[C@@H]1CN(C)Cc1ccc(Cl)c(Cl)c1 returned T cruzi HTS 68* and INS-1E rescue -50.
Screening C[C@@H]1CN([C@H](C)CO)C(=O)c2cc(NC(=O)Cc3ccccc3)ccc2O[C@@H](C)CCCCO[C@H]1CN(C)S(=O)(=O)c1ccc(F)cc1 returned A1 apoptosis 2 -2.
For C[C@@H]1CN([C@@H](C)CO)C(=O)Cc2cc(NS(=O)(=O)c3ccc(Cl)cc3)ccc2O[C@@H]1CN(C)S(=O)(=O)c1ccc(F)cc1 the results were A1 apoptosis 2 0, T cruzi HTS 51 and INS-1E rescue -7.
`C[C@@H]1CN([C@@H](C)CO)C(=O)Cc2cc(NC(=O)Cc3cn(C)c4ccccc34)ccc2O[C@@H]1CN(C)Cc1ccc(C(=O)Nc2ccccc2N)cc1` gave A1 apoptosis 2 0.
`C[C@@H]1CN([C@@H](C)CO)C(=O)Cc2cc(NC(=O)Cn3cnnn3)ccc2O[C@H]1CN(C)Cc1ccc(C(=O)Nc2ccccc2N)cc1` gave A1 apoptosis 2 -1.
For Cc1ccsc1/C=N\NC(=O)CCCCC(=O)NO the results were T cruzi HTS 9 and INS-1E rescue 59*.
COc1ccc(CN(C)C[C@@H]2Oc3ccc(NS(=O)(=O)c4cccs4)cc3CC(=O)N([C@H](C)CO)C[C@H]2C)cc1 was read as T cruzi HTS 16 and INS-1E rescue 4.
`C[C@H](CO)N1C[C@H](C)[C@@H](CN(C)Cc2ccc(-c3ccccc3)cc2)Oc2ccc(NC(=O)Nc3ccc(C(F)(F)F)cc3)cc2C1=O` gave T cruzi HTS 23 and INS-1E rescue -20.
For C[C@@H]1CN([C@@H](C)CO)C(=O)c2cccc(NC(=O)c3cnccn3)c2O[C@H]1CN(C)Cc1ccncc1 the results were A1 apoptosis 2 0, T cruzi HTS -16 and INS-1E rescue 12.
C[C@@H]1CN([C@@H](C)CO)C(=O)c2cc(NC(=O)CCN3CCOCC3)ccc2O[C@H]1CN(C)C(=O)Nc1ccc(F)cc1 was read as A1 apoptosis 2 0, T cruzi HTS -21 and INS-1E rescue 3.
C[C@@H]1CCCCO[C@@H](CN(C)CC2CCCCC2)[C@@H](C)CN([C@H](C)CO)C(=O)c2cc(NS(=O)(=O)c3ccc(F)cc3)ccc2O1 was read as A1 apoptosis 2 1, T cruzi HTS -19 and INS-1E rescue -14.
Screening COc1ccc(CN(C)C[C@H]2Oc3ccc(NS(=O)(=O)c4c(C)noc4C)cc3C(=O)N([C@@H](C)CO)C[C@@H]2C)cc1 returned A1 apoptosis 2 1, T cruzi HTS -2 and INS-1E rescue 0.
COC(=O)[C@@]1(Cc2ccccc2CN=[N+]=[N-])N=C(c2ccc(OCCCO)cc2)O[C@H]1c1ccccc1 was read as A1 apoptosis 2 -1.
